Source: ChEMBL document CHEMBL1122285, “New myocardial imaging agents: stabilization of radioiodine as a terminal vinyl iodide moiety on tellurium fatty acids” (J Med Chem, 1983)

Assays:
[1] = test system: Rattus norvegicus; assay: Tested for distribution of radioactivity iodine 125 in heart of rat after 30 min of intravenous administration (value in parentheses indicates range); type: ADME, organism-based; settings: in vivo, 0.5 h
Outline: (§1)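 Fischer 344 rats, four per time point, under ether anaesthesia. Each received ~8.6 μCi of 125I-labelled fatty acid (sp act ~20 mCi/mmol) by lateral tail vein in 0.5 mL 6% bovine serum albumin with 10% final ethanol, filtered before injection. Percent injected dose/g was calculated against injectate standards and reported as mean (range). Thyroid weight was taken as body weight × 7.5 mg/100 g.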

[2] = test system: Rattus norvegicus; assay: Tested for distribution of radioactivity iodine 125 in heart of rat after 4 hours of intravenous administration; type: ADME, organism-based; settings: in vivo; outline: as §1
[3] = test system: Rattus norvegicus; assay: Tested for distribution of radioactivity iodine 125 in heart of rat after 60 min of intravenous administration; type: ADME, organism-based; settings: in vivo, 1 h; outline: as §1
[4] = test system: Rattus norvegicus; assay: Tested for distribution of radioactivity of iodine 125 in blood of rat after 2 hour of intravenous administration; type: ADME, organism-based; settings: in vivo; outline: as §1
[5] = test system: Rattus norvegicus; assay: Tested for distribution of radioactivity of iodine 125 in blood of rat after 30 min of intravenous administration; type: ADME, organism-based; settings: in vivo, 0.5 h; outline: as §1
[6] = test system: Rattus norvegicus; assay: Tested for distribution of radioactivity of iodine 125 in blood of rat after 4 hours of intravenous administration; type: ADME, organism-based; settings: in vivo; outline: as §1
[7] = test system: Rattus norvegicus; assay: Tested for distribution of radioactivity of iodine 125 in blood of rat after 5 min of intravenous administration; type: ADME, organism-based; settings: in vivo; outline: as §1
[8] = test system: Rattus norvegicus; assay: Tested for distribution of radioactivity of iodine 125 in blood of rat after 60 min of intravenous administration; type: ADME, organism-based; settings: in vivo, 1 h; outline: as §1
[9] = test system: Rattus norvegicus; assay: Tested for distribution of radioactivity of iodine 125 in heart of rat after 5 min of intravenous administration; type: ADME, organism-based; settings: in vivo; outline: as §1
[10] = test system: Rattus norvegicus; assay: Tested for distribution of radioactivity of iodine 125 in kidney of rat after 2 hours of intravenous administration; type: ADME, organism-based; settings: in vivo; outline: as §1
[11] = test system: Rattus norvegicus; assay: Tested for distribution of radioactivity of iodine 125 in kidney of rat after 30 min of intravenous administration; type: ADME, organism-based; settings: in vivo, 0.5 h; outline: as §1
[12] = test system: Rattus norvegicus; assay: Tested for distribution of radioactivity of iodine 125 in kidney of rat after 4 hours of intravenous administration; type: ADME, organism-based; settings: in vivo; outline: as §1
[13] = test system: Rattus norvegicus; assay: Tested for distribution of radioactivity of iodine 125 in kidney of rat after 5 min of intravenous administration; type: ADME, organism-based; settings: in vivo; outline: as §1
[14] = test system: Rattus norvegicus; assay: Tested for distribution of radioactivity of iodine 125 in liver of rat after 2 hr of intravenous administration; type: ADME, organism-based; settings: in vivo; outline: as §1
[15] = test system: Rattus norvegicus; assay: Tested for distribution of radioactivity of iodine 125 in liver of rat after 30 min of intravenous administration; type: ADME, organism-based; settings: in vivo, 0.5 h; outline: as §1
[16] = test system: Rattus norvegicus; assay: Tested for distribution of radioactivity of iodine 125 in liver of rat after 5 min of intravenous administration; type: ADME, organism-based; settings: in vivo; outline: as §1
[17] = test system: Rattus norvegicus; assay: Tested for distribution of radioactivity of iodine 125 in liver of rat after 60 min of intravenous administration; type: ADME, organism-based; settings: in vivo, 1 h; outline: as §1
[18] = test system: Rattus norvegicus; assay: Tested for distribution of radioactivity of iodine 125 in thyroid of rat after 30 min of intravenous administration; type: ADME, organism-based, Thyroid gland; settings: in vivo, 0.5 h; outline: as §1
[19] = test system: Rattus norvegicus; assay: Tested for distribution of radioactivity of iodine 125 in thyroid of rat after 4 hr of intravenous administration; type: ADME, organism-based, Thyroid gland; settings: in vivo; outline: as §1
[20] = test system: Rattus norvegicus; assay: Tested for distribution of radioactivity of iodine 125 in thyroid of rat after 5 min of intravenous administration; type: ADME, organism-based, Thyroid gland; settings: in vivo; outline: as §1
[21] = test system: Rattus norvegicus; assay: Tested for distribution of radioactivity of iodine 125 in thyroid of rat after 60 min of intravenous administration; type: ADME, organism-based, Thyroid gland; settings: in vivo, 1 h; outline: as §1
[22] = test system: Rattus norvegicus; assay: Tested for distribution of radioactivity of iodine 125 in lungs of rat after 2 hours of intravenous administration; type: ADME, organism-based, Lung; settings: in vivo; outline: as §1
[23] = test system: Rattus norvegicus; assay: Tested for distribution of radioactivity of iodine 125 in lungs of rat after 30 min of intravenous administration; type: ADME, organism-based, Lung; settings: in vivo, 0.5 h; outline: as §1
[24] = test system: Rattus norvegicus; assay: Tested for distribution of radioactivity of iodine 125 in lungs of rat after 5 min of intravenous administration; type: ADME, organism-based, Lung; settings: in vivo; outline: as §1
[25] = test system: Rattus norvegicus; assay: Tested for distribution of radioactivity of iodine 125 in lungs of rat after 60 min of intravenous administration; type: ADME, organism-based, Lung; settings: in vivo, 1 h; outline: as §1
[26] = test system: Rattus norvegicus; assay: Tested for distribution of radioactivity of iodine 125 in thyroid of rat after 2 hr of intravenous administration; type: ADME, organism-based, Thyroid gland; settings: in vivo; outline: as §1
[27] = test system: Rattus norvegicus; assay: Tested for distribution of radioactivity of iodine 125 in liver of rat after 4 hr of intravenous administration; type: ADME, organism-based; settings: in vivo; outline: as §1
[28] = test system: Rattus norvegicus; assay: Tested for distribution of radioactivity in heart of rat after 2 hours of intravenous administration; type: ADME, organism-based; settings: in vivo; outline: as §1
[29] = Tested for distribution of radioactivity of iodine 125 in kidney of rat after 60 min of intravenous administration; type: ADME; settings: in vivo, 1 h; outline: as §1

## O=C(O)CCCCC[Te]CCCCCCCCC/C=C/I
[1]
  Injected dose/g: 2.78%
[2]
  Injected dose/g: 2.37%
[3]
  Injected dose/g: 2.96%
[4]
  Injected dose/g: 0.23%
[5]
  Injected dose/g: 0.22%
[6]
  Injected dose/g: 0.27%
[7]
  Injected dose/g: 0.26%
[8]
  Injected dose/g: 0.22%
[9]
  Injected dose/g: 3.47%
[10]
  Injected dose/g: 0.88%
[11]
  Injected dose/g: 0.89%
[12]
  Injected dose/g: 0.77%
[13]
  Injected dose/g: 1.05%
[14]
  Injected dose/g: 4.78%
[15]
  Injected dose/g: 5.63%
[16]
  Injected dose/g: 6.18%
[17]
  Injected dose/g: 5.33%
[18]
  Injected dose/g: 13.5%
[19]
  Injected dose/g: 69.8%
[20]
  Injected dose/g: 8.54%
[21]
  Injected dose/g: 22.2%
[22]
  Injected dose/g: 1%
[23]
  Injected dose/g: 0.96%
[24]
  Injected dose/g: 1.29%
[25]
  Injected dose/g: 1%
[26]
  Injected dose/g: 43.8%
[27]
  Injected dose/g: 4.4%
[28]
  Injected dose/g: 2.86%
[29]
  Injected dose/g: 0.95%
